From ChEMBL document CHEMBL1687701, “Discovery of N-Aryl Piperazines as Selective mGlu(5) Potentiators with Efficacy in a Rodent Model Predictive of Anti-Psychotic Activity” (ACS Med Chem Lett, 2010)
Calls of active or inactive are those of the source. The calls are words filed in the database; no cut-off is given here.

Key:
[1] = biological target: T1, Metabotropic glutamate receptor 5 (Rattus norvegicus, UniProt P31424); test: Negative allosteric modulation at rat mGluR5 receptor
[2] = biological target: Metabotropic glutamate receptor 5 (Rattus norvegicus) (UniProt P31424); test: Positive allosteric modulation at rat mGluR5 receptor expressed in HEK293 cells assessed as glutamate-induced calcium fluorescence at 30 uM by Fluo-4/AM dye-based fluorescence assay in relative to glutamate; assay type: functional, cell-based
[3] = biological target: T1, Metabotropic glutamate receptor 5; test: Positive allosteric modulation at rat mGluR5 receptor expressed in HEK293 cells assessed as glutamate-induced calcium fluorescence by Fluo-4/AM dye-based fluorescence assay; assay type: functional, cell-based
[4] = Passive transcellular permeability of the compound by PAMPA; assay type: ADME; details: read-out: permeability
[5] = Aqueous solubility of the compound in 0.01 N HCl buffer at pH 2 by HPLC; assay type: physicochemical
[6] = biological target: Metabotropic glutamate receptor 5 (Rattus norvegicus) (UniProt P31424); test: Displacement of [3H]3-methoxy-PEPy from rat mGluR5 receptor allosteric binding site at 30 uM
Summary of the method: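 Radioligand binding uses [3H]3-methoxy-PEPy at the mGluR5 allosteric site. Displacement is read at the highest compound concentration tested, 30 μM.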

[7] = biological target: Metabotropic glutamate receptor 8 (Rattus norvegicus) (UniProt P70579); test: Potentiation of rat mGluR8 receptor assessed as fold shift in glutamate concentration response curve at 10 uM relative to control
[8] = biological target: Metabotropic glutamate receptor 2 (Rattus norvegicus) (UniProt P31421); test: Potentiation of rat mGluR2 receptor assessed as fold shift in glutamate concentration response curve at 10 uM relative to control
[9] = biological target: Metabotropic glutamate receptor 5 (Rattus norvegicus) (UniProt P31424); test: Positive allosteric modulation at mGluR5 in […] cells at 30 uM by Fluo-4/AM dye-based fluorescence assay; assay type: cell-based
[10] = Aqueous solubility of the compound in 0.2M sodium phosphate buffer at pH 7.4 by HPLC; assay type: physicochemical
[11] = Metabolic stability in human liver microsome assessed as compound remaining after 60 mins by LC-MS-MS; assay type: ADME; details: liver microsomes, read-out: Stability
[12] = biological target: Metabotropic glutamate receptor 3 (Rattus norvegicus) (UniProt P31422); test: Potentiation of rat mGluR3 receptor assessed as fold shift in glutamate concentration response curve at 10 uM relative to control
[13] = biological target: Metabotropic glutamate receptor 5 (Rattus norvegicus) (UniProt P31424); test: Potentiation of rat mGluR5 expressed in HEK293 cells assessed as glutamate-induced calcium fluorescence at 10 uM by Fluo-4/AM dye-based fluorescence assay; assay type: functional, cell-based
Plasma [14] = test: Plasma protein binding in Sprague-Dawley rat after 4 hrs by LC-MS-MS; assay type: ADME, cell-free
[15] = biological target: Metabotropic glutamate receptor 6 (Rattus norvegicus) (UniProt P35349); test: Potentiation of rat mGluR6 receptor assessed as fold shift in glutamate concentration response curve at 10 uM relative to control
[16] = biological target: Metabotropic glutamate receptor 5 (Rattus norvegicus) (UniProt P31424); test: Potentiation of rat mGluR5 receptor assessed as fold shift in glutamate concentration response curve at 10 uM relative to control
[17] = biological target: Metabotropic glutamate receptor 4 (Rattus norvegicus) (UniProt P31423); test: Potentiation of rat mGluR4 receptor assessed as fold shift in glutamate concentration response curve at 10 uM relative to control
Rattus norvegicus = test: Reversal of amphetamine-induced hyperlocomotion in Sprague-Dawley rat at 56.6 mg/kg, ip administered 30 mins before amphetamine challenge measured for 60 mins; assay type: functional, organism-based; design: dose 56.6 mg/kg
Summary of the method: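 Rats get vehicle or 56.6 mg/kg compound ip in 20% HP β-cyclodextrin 30 min before 1 mg/kg sc amphetamine, given at 60 min. Ambulations (beam breaks per 5 min interval) are counted for a further 60 min. Groups are 12−14 rats, shown as mean ± SEM, compared with the vehicle + amphetamine group by Dunnett's test.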

[18] = biological target: Metabotropic glutamate receptor 1 (Rattus norvegicus) (UniProt P23385); test: Potentiation of rat mGluR1 receptor assessed as fold shift in glutamate concentration response curve at 10 uM relative to control
Plasma [19] = test: Plasma protein binding in human after 4 hrs by LC-MS-MS; assay type: ADME, cell-free
[20] = Metabolic stability in Sprague-Dawley rat liver microsome assessed as compound remaining after 60 mins by LC-MS-MS; assay type: ADME; details: liver microsomes, read-out: Stability
[21] = biological target: Metabotropic glutamate receptor 7 (Rattus norvegicus) (UniProt P35400); test: Potentiation of rat mGluR7 receptor assessed as fold shift in glutamate concentration response curve at 10 uM relative to control
[22] = Aqueous solubility of the compound in 0.1 M citrate buffer at pH 4 by HPLC; assay type: physicochemical

Chain of Metabotropic glutamate receptor 5 (Rattus norvegicus) (P31424 21-1203 limits assumed): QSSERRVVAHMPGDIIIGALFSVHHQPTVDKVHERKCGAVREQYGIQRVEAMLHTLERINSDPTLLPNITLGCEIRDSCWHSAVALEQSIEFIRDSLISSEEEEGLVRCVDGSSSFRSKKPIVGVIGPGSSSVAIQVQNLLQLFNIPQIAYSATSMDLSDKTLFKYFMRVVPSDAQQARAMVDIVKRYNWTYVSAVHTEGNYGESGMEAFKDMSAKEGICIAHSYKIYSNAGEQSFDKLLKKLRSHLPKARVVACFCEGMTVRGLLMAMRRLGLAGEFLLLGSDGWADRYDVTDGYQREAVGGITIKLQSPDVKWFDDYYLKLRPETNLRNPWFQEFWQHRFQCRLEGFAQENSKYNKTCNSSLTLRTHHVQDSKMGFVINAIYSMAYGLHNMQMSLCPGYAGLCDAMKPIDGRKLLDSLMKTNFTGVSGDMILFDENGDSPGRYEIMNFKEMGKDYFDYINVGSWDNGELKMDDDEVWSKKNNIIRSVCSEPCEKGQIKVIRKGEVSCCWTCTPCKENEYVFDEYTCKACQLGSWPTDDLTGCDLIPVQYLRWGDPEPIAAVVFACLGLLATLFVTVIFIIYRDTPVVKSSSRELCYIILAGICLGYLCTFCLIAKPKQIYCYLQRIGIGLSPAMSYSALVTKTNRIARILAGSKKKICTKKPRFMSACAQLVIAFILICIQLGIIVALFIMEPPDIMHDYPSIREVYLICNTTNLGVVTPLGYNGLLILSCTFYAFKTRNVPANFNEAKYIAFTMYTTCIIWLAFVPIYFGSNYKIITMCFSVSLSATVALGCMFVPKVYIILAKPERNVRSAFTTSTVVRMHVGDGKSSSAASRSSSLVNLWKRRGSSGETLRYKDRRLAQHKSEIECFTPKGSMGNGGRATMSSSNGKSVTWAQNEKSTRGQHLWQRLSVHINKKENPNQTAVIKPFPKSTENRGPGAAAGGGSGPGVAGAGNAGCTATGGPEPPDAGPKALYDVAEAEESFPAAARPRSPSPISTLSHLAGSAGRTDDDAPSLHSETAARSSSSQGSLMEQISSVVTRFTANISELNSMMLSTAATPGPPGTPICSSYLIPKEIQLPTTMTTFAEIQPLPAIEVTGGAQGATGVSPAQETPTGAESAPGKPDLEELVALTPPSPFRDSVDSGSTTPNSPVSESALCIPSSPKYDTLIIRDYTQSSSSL
T1 sequence (P31424 whole entry): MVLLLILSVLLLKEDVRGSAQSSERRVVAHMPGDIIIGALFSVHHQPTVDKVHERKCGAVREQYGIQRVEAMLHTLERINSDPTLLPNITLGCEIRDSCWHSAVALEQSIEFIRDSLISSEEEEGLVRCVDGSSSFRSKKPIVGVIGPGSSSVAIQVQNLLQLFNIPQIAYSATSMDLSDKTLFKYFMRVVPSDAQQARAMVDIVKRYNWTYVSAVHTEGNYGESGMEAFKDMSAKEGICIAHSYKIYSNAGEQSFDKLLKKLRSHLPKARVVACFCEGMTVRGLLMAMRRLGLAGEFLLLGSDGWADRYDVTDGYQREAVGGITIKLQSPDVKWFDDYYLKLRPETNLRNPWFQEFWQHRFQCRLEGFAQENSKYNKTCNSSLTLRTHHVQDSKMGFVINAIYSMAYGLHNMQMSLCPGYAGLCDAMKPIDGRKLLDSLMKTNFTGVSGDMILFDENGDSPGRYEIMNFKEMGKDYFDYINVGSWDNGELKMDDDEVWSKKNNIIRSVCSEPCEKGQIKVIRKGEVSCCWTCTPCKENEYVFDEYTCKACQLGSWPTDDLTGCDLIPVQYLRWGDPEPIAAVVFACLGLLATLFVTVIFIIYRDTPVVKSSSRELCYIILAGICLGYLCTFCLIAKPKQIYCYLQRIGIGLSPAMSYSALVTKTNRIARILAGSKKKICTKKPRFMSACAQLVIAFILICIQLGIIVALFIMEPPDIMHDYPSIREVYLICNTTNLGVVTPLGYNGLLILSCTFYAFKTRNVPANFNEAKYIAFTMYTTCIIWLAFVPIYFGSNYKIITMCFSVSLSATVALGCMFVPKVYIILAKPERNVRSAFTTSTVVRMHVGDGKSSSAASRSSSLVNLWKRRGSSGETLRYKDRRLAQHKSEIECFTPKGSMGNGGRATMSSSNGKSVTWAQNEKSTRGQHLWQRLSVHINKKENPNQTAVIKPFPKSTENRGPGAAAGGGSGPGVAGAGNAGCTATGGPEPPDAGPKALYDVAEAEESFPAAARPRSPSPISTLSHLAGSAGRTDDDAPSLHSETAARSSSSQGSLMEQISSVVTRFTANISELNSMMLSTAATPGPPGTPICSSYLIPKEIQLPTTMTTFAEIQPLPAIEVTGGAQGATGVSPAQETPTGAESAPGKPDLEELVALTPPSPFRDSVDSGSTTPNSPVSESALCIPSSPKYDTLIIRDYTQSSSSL
Chain of Metabotropic glutamate receptor 6 (Rattus norvegicus) (P35349 whole entry): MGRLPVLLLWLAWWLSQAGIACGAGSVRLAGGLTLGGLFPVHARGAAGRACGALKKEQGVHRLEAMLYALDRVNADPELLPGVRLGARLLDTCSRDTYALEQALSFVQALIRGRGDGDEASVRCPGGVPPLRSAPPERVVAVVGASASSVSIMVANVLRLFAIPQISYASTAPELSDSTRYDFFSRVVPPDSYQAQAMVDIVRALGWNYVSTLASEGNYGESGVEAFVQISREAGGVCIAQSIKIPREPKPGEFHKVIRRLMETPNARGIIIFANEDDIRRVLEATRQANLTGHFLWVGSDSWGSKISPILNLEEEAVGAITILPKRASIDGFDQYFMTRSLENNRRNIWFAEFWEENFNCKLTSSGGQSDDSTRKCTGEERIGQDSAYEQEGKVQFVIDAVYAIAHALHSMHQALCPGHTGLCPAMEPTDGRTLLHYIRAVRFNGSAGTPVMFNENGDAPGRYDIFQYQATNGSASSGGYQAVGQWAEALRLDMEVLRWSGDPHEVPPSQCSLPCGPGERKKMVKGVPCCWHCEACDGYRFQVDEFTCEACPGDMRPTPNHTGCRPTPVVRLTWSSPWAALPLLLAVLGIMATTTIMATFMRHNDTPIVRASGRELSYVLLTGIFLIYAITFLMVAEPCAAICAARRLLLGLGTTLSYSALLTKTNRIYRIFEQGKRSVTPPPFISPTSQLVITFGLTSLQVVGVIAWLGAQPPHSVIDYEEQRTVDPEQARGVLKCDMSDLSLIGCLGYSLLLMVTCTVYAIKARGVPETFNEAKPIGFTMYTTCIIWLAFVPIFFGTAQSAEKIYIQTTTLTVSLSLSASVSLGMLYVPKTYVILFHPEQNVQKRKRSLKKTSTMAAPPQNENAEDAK
Chain of Metabotropic glutamate receptor 3 (Rattus norvegicus) (P31422 23-879 limits assumed): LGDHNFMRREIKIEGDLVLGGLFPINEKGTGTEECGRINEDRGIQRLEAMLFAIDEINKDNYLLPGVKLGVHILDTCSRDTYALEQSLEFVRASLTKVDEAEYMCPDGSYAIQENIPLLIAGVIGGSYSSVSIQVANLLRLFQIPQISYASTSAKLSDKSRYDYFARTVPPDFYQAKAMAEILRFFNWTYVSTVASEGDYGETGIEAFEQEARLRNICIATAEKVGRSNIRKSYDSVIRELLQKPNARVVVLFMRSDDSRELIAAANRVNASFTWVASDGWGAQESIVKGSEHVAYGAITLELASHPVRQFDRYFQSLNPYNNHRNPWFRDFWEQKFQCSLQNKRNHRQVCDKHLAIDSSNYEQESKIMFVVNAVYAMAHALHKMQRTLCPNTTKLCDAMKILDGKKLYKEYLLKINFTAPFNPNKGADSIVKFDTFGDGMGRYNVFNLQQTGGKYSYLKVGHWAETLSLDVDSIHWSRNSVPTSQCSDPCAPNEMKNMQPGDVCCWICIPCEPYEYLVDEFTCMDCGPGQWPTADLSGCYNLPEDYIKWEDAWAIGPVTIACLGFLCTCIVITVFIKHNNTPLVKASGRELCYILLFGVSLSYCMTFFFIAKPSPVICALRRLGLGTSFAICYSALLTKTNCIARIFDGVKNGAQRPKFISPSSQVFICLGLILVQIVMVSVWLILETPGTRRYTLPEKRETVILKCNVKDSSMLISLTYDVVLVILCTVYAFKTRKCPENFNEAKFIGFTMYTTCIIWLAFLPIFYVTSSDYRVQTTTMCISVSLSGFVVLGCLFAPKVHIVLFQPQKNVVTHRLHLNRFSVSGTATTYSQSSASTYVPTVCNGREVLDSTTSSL
Chain of Metabotropic glutamate receptor 2 (Rattus norvegicus) (P31421 19-872 limits assumed): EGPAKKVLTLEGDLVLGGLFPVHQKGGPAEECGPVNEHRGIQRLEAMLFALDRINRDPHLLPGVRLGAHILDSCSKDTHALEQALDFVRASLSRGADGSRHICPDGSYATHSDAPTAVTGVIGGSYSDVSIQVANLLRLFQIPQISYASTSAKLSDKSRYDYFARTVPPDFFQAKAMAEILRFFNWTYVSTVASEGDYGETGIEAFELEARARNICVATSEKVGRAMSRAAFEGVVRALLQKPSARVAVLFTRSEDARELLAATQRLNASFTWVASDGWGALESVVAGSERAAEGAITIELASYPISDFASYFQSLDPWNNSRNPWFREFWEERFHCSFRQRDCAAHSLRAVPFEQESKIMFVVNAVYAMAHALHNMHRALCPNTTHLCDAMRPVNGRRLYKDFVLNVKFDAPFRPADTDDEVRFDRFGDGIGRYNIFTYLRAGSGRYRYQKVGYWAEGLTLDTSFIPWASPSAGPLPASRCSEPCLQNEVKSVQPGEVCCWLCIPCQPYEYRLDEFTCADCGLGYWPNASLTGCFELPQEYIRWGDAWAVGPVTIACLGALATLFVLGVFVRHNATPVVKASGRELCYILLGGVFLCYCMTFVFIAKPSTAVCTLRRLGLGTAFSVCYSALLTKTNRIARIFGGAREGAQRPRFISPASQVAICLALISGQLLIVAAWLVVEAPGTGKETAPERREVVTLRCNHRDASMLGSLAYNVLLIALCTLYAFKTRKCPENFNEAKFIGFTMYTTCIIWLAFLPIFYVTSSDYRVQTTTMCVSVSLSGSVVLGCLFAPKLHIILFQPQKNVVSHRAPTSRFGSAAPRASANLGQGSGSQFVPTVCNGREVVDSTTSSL

**Q.** Which IC50 [1] does the source give for `O=C(N1CCN(c2ccccn2)CC1)C12CC3CC(CC(C3)C1)C2` here?
**A.** 0.99 µM

**Q.** For `O=C(COCc1ccccc1)N1CCN(c2ncccc2C(F)(F)F)CC1`, which Activity [2] is on record?
**A.** 70%

**Q.** What about the EC50 ([3]; read-out: EC50) of the same compound?
**A.** 4.3 µM

**Q.** With `O=C(COCc1ccccc1)N1CCN(c2ncccn2)CC1` as the compound, how does the EC50 ([3]; hek293) read?
**A.** Not Active

**Q.** Which Activity [2] does the source give for `O=C(COCc1ccccc1)N1CCN(c2nccs2)CC1` here?
**A.** 30%

**Q.** What about the EC50 ([3]; read-out: EC50) of the same compound?
**A.** > 10 µM

**Q.** With `O=C(COCc1ccccc1)N1CCN(c2ccccc2Cl)CC1` as the compound, how does the Activity [2] read?
**A.** 90%

**Q.** And the EC50 ([3]; read-out: EC50)?
**A.** 0.82 µM

**Q.** With `N#Cc1ccccc1N1CCN(C(=O)COCc2ccccc2)CC1` as the compound, how does the Papp [4] read?
**A.** 2.2 ×10⁻⁶ cm/s

**Q.** And the solubility [5]?
**A.** > 80 µM

**Q.** What about the Activity [6] of the same compound?
**A.** inactive

**Q.** And the Activity [7]?
**A.** inactive

**Q.** And the Activity [2]?
**A.** 78%

**Q.** And the Activity [8]?
**A.** inactive

**Q.** And the Activity [9]?
**A.** < 10%

**Q.** What about the solubility [10] of the same compound?
**A.** > 80 µM

**Q.** And the remaining at 1 h [11]?
**A.** < 5%

**Q.** What about the Activity [12] of the same compound?
**A.** inactive

**Q.** And the Activity [13]?
**A.** Active

**Q.** And the PPB (Plasma [14])?
**A.** 90%

**Q.** What about the Activity [15] of the same compound?
**A.** inactive

**Q.** What about the fold change (FC) [16] of the same compound?
**A.** 12

**Q.** What about the Activity [17] of the same compound?
**A.** inactive

**Q.** What about the Activity (Rattus norvegicus) of the same compound?
**A.** Active

**Q.** What about the Activity [18] of the same compound?
**A.** inactive

**Q.** What about the PPB (Plasma [19]) of the same compound?
**A.** 94%

**Q.** What about the EC50 ([3]; read-out: EC50) of the same compound?
**A.** 1.6 µM

**Q.** What about the remaining at 1 h [20] of the same compound?
**A.** < 5%

**Q.** And the Activity [21]?
**A.** inactive

**Q.** And the solubility [22]?
**A.** > 80 µM

**Q.** With `COc1ccccc1N1CCN(C(=O)COCc2ccccc2)CC1` as the compound, how does the Activity [2] read?
**A.** 86%

**Q.** And the EC50 ([3]; read-out: EC50)?
**A.** 9.2 µM

**Q.** For `O=C(COCc1ccccc1)N1CCN(c2cccnc2)CC1`, which EC50 ([3]; hek293) is on record?
**A.** Not Active

**Q.** Which Activity [2] does the source give for `COC(=O)c1ccccc1N1CCN(C(=O)COCc2ccccc2)CC1` here?
**A.** 51%

**Q.** What about the EC50 ([3]; read-out: EC50) of the same compound?
**A.** > 10 µM

**Q.** With `O=C(COCc1ccccc1)N1CCN(c2nc3ccccc3s2)CC1` as the compound, how does the Activity [2] read?
**A.** 66%

**Q.** And the EC50 ([3]; read-out: EC50)?
**A.** > 10 µM

**Q.** For `O=C(COCc1ccccc1)N1CCN(c2ccccc2[N+](=O)[O-])CC1`, which Activity [2] is on record?
**A.** 81%

**Q.** What about the EC50 ([3]; read-out: EC50) of the same compound?
**A.** 1.8 µM

**Q.** With `N#Cc1cccnc1N1CCN(C(=O)COCc2ccccc2)CC1` as the compound, how does the Activity [2] read?
**A.** 33%

**Q.** What about the EC50 ([3]; read-out: EC50) of the same compound?
**A.** > 10 µM

**Q.** With `O=C(COCc1ccccc1)N1CCN(c2ccccn2)CC1` as the compound, how does the Activity [2] read?
**A.** 86%

**Q.** And the EC50 ([3]; read-out: EC50)?
**A.** 5.4 µM
